# Published values gathered from unrelated publications.
# SCN1A: Sodium channel protein type 1 subunit alpha (SCN1A, Homo sapiens, UniProt P35498)
# RIPK2: Receptor-interacting serine/threonine-protein kinase 2 (RIPK2, Homo sapiens, UniProt O43353)
SMILES,target,assay,system,setting,measurement,value
CC12CC3CC(C)(C1)CC(N)(C3)C2,SCN1A,"ion current, inhibitor, patch clamp",,3 µM,inhibition,0.782%
CNc1ncc2c(/C=C/C(=O)N3CCC(OC)CC3)nn(Cc3cccc(C(F)(F)F)c3)c2n1,RIPK2,"enzyme activity, inhibitor, radiometric",,1 µM,remaining activity,87%
C[C@H]1O[C@H](O[C@H]2[C@H](O)[C@@H](O)[C@@H](O[C@H]3[C@H](O)[C@@H](O)C(O)O[C@@H]3CO)O[C@@H]2CO)[C@H](O)[C@@H](O)[C@@H]1N[C@H]1C=C(CO)[C@@H](O)[C@H](O)[C@H]1O (stereo partly shown),"Alpha-glucosidase MAL12 (MAL12, Saccharomyces cerevisiae S288c, UniProt P53341)","enzyme activity, inhibitor, absorbance",,2000 µg/mL,inhibition,91.2%
C=CC(=O)N1CCC(COCC(=O)N2CCN(c3nc(-c4cnc(N)nc4C(F)F)nc(N4CCOC[C@@H]4C)n3)CC2)CC1,RIPK2,"binding, competition with immobilised ligand",,1 µM,remaining binding,95%
CC(C)NCC(O)COc1cccc2ccccc12 (stereo not shown),SCN1A,"ion current, inhibitor, patch clamp",,3 µM,inhibition,2.62%
COc1cc(-c2cncc3c2CN(C)Cc2cc(N4CCNCC4)ccc2-3)cc(OC)c1OC,"Cyclin-dependent kinase 5, with p25 (CDK5, Homo sapiens, UniProt Q00535)","enzyme activity, inhibitor",,1 µM,remaining activity,109%
Cc1cc([C@@H](C)Nc2ccccc2C(=O)O)c2nc(N3CCC(F)(F)CC3)c(C#N)c(=O)n2c1,"Focal adhesion kinase 1 (PTK2, Homo sapiens, UniProt Q05397)","binding, competition with immobilised ligand",,10 µM,remaining binding,100%
CC(=O)c1c(C)c2cnc(Nc3ccc(N4CCNCC4)cn3)nc2n(C2CCCC2)c1=O,"Cyclin-dependent kinase 5, with p35 (CDK5, Homo sapiens, UniProt Q00535)","enzyme activity, inhibitor, ADP detection",,1 µM,activity vs control,103%
Cc1nnc(SCC2=C(C(=O)O)N3C(=O)[C@@H](NC(=O)Cn4cnnn4)[C@H]3SC2)s1,SCN1A,"ion current, inhibitor, patch clamp",,10 µM,inhibition,4.84%
CNC[C@H](O)c1cccc(O)c1,"Alpha-1A adrenergic receptor (ADRA1A, Homo sapiens, UniProt P35348)","calcium signal, agonist",COS-7,,Emax,~80%
